Measured values as given in ChEMBL document CHEMBL3244300, “Pyrimidinylpropenamides as antitumor agents. Analogues of the antibiotic sparsomycin” (1977).
Values after ≈ are worked out from the molar mass of the structure shown. Active and inactive are the calls of the source. The rule behind the calls is not given here.

Assays:
Format in all cases: functional
P388 [1] = test: Antitumor activity against mouse P388 cells allografted in mouse assessed as increase in life span at 400 mg/kg, ip qd administered on day 1 to day 9 relative to control; conditions: route intraperitoneal
Method in brief: (§1)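 NCI Division of Cancer Treatment standard P-388 lymphocytic leukaemia protocol in mice. Drug given intraperitoneally once daily on days 1–9, with dose in mg/kg. The vehicle was water, saline or propylene glycol depending on the compound. T/C = (mean or median survival of treated ÷ control survival) × 100.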

KB = test: Cytotoxicity against human KB cells assessed as growth inhibition; conditions: for EC50: Homo sapiens, KB, read-out: ED50 (the source's name)
Method in brief: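 KB cell culture run under standard National Cancer Institute Division of Cancer Treatment protocols. Compounds were dissolved in water or propylene glycol as vehicle, depending on the compound. ED50 is the dose that inhibits growth to 50% of control growth, in μg/ml.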

P388 [2] = test: Antitumor activity against mouse P388 cells allografted in mouse assessed as increase in life span at 0.3 mg/kg, ip qd administered on day 1 to day 9 relative to control; conditions: route intraperitoneal; method in brief: as §1
P388 [3] = test: Antitumor activity against mouse P388 cells allografted in mouse assessed as increase in life span at 6.25 mg/kg, ip qd administered on day 1 to day 9 relative to control; conditions: route intraperitoneal; method in brief: as §1
P388 [4] = test: Antitumor activity against mouse P388 cells allografted in mouse assessed as increase in life span at 38.4 mg/kg, ip qd administered on day 1 to day 9 relative to control; conditions: route intraperitoneal; method in brief: as §1
P388 [5] = test: Antitumor activity against mouse P388 cells allografted in mouse assessed as increase in life span at 5 mg/kg, ip qd administered on day 1 to day 9 relative to control; conditions: route intraperitoneal; method in brief: as §1
P388 [6] = test: Antitumor activity against mouse P388 cells allografted in mouse assessed as increase in life span at 100 mg/kg, ip qd administered on day 1 to day 9 relative to control; conditions: route intraperitoneal; method in brief: as §1
P388 [7] = test: Antitumor activity against mouse P388 cells allografted in mouse assessed as increase in life span at 256 mg/kg, ip qd administered on day 1 to day 9 relative to control; conditions: route intraperitoneal; method in brief: as §1
P388 [8] = test: Antitumor activity against mouse P388 cells allografted in mouse assessed as increase in life span at 40 mg/kg, ip qd administered on day 1 to day 9 relative to control; conditions: route intraperitoneal; method in brief: as §1

For `Cc1[nH]c(=O)[nH]c(=O)c1/C=C/C(=O)NC(CO)CSC(C)C` (stereo not given), the T/C (P388 [1]) was 89% and the EC50 (KB) was over 100 µg/mL.
`CSC[S+]([O-])C[C@H](CO)NC(=O)/C=C/c1c(C)[nH]c(=O)[nH]c1=O` (stereo not given in full) was tested, and the T/C (P388 [2]) was 156% and the EC50 (KB) was 0.08 µg/mL (≈ 0.221 µM).
Work on `CCCCCCCCCC[S+]([O-])CC(CO)NC(=O)/C=C/c1c(C)nc(O)nc1O` (racemic) yielded a T/C (P388 [3]) of 153%.
`CSCSCC(CO)NC(=O)/C=C/c1c(C)nc(O)nc1O` (racemic) [listing 1 of 2 here] was tested, and the T/C (P388 [4]) was 92%.
`CCCC[S+]([O-])CC(CO)NC(=O)/C=C/c1c(C)[nH]c(=O)[nH]c1=O` (racemic) showed an EC50 (KB) of 1.2 µg/mL (≈ 3.36 µM) and a T/C (P388 [5]) of 161%.
`CCCCCCCCCCSCC(CO)NC(=O)/C=C/c1c(C)[nH]c(=O)[nH]c1=O` (racemic) showed a T/C (P388 [6]) of 155%.
For `CSCC(CO)NC(=O)/C=C/c1c(C)[nH]c(=O)[nH]c1=O` (racemic), the T/C (P388 [1]; 400 mg/kg) was 88%.
`Cc1[nH]c(=O)[nH]c(=O)c1/C=C/C(=O)NC(CO)C[S+](C)[O-].O` (racemic) gave a T/C (P388 [7]) of 137% and an ED50 (KB) of 1.5 µg/mL.
Work on `Cc1[nH]c(=O)[nH]c(=O)c1/C=C/C(=O)NC(CO)C[S+]([O-])C[S+](C)[O-].O` (racemic) yielded an EC50 (KB) of 2.4 µg/mL and a T/C (P388 [5]) of 137%.
In the case of `CSCSCC(CO)NC(=O)/C=C/c1c(C)nc(O)nc1O` (racemic) [listing 2 of 2 here], the ED50 (KB) is reported as “inactive”.
With `CSCSCC(CO)NC(=O)/C=C/c1c(C)nc(O)nc1O` (single isomer, unassigned; (+)) the T/C (P388 [1]; 400 mg/kg) was 14% and the ED50 (KB) was 13 µg/mL (≈ 37.6 µM).
`CSCSCC(CO)NC(=O)/C=C/c1c(C)nc(O)nc1O` (single isomer, unassigned; (-)) was tested, and the T/C (P388 [1]; 400 mg/kg) was 86% and the ED50 (KB) was over 100 µg/mL.
With `CSCC(CO)NC(=O)/C=C/c1c(C)[nH]c(=O)[nH]c1=O` (single isomer, unassigned; (-)) the T/C (P388 [1]; 400 mg/kg) was 69% and the EC50 (KB) was over 100 µg/mL.
Compound `Cc1[nH]c(=O)[nH]c(=O)c1/C=C/C(=O)NC(CO)CSCc1ccccc1` (single isomer, unassigned; (-)) has a T/C (P388 [1]) of 95% and an EC50 (KB) of over 100 µg/mL.
For `CCCCSCC(CO)NC(=O)/C=C/c1c(C)[nH]c(=O)[nH]c1=O` (single isomer, unassigned; (-)), the EC50 (KB) was 27 µg/mL (≈ 79.1 µM).
With `Cc1[nH]c(=O)[nH]c(=O)c1/C=C/C(=O)NC(CO)C[S+]([O-])Cc1ccccc1.O` (single isomer, unassigned; (-)) the T/C (P388 [1]) was 93% and the EC50 (KB) was 88 µg/mL.
For `Cc1[nH]c(=O)[nH]c(=O)c1/C=C/C(=O)NC(CO)C[S+]([O-])C(C)C.O` (single isomer, unassigned; (-)), the T/C (P388 [1]) was 113% and the EC50 (KB) was over 100 µg/mL.
`Cc1[nH]c(=O)[nH]c(=O)c1/C=C/C(=O)NC(CO)C[S+](C)[O-].O` (stereo in doubt; 10c) showed a T/C (P388 [8]) of 100% and an ED50 (KB) of over 100 µg/mL.
